From ChEMBL document CHEMBL1133340, “Design, synthesis, and structure-activity relationship studies of ATP analogues as DNA gyrase inhibitors” (2000) come the findings set out here.

Values after ≈ are worked out from the molar mass of the structure shown. Where only a bound is given, the exact number is not on record here.

The subject of test [1] is Staphylococcus aureus. The experiment in a line: Compound was tested in vitro for antibacterial activity against Staphylococcus aureus Coum-R. The test is classed as functional. Summed up: (§1)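 MIC by 2-fold agar dilution on Mueller-Hinton agar, inoculum 10⁴ CFU per spot.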
Test [2] deals with Staphylococcus aureus. Kind of test: Compound was tested in vitro for antibacterial activity against Staphylococcus aureus H19982. The class given is functional. Summed up: as §1
Test [3] relates to Staphylococcus aureus. The experiment in a line: Compound was tested in vitro for antibacterial activity against Staphylococcus aureus Smith. The class given is functional. The method, boiled down: as §1
The next test deals with Enterococcus faecium. Kind of test: Compound was tested in vitro for antibacterial activity against Enterococcus faecium vanA E23-8. The class given is functional. The method, boiled down: as §1
The subject of a further test is Streptococcus pyogenes. The experiment in a line: Compound was tested in vitro for antibacterial activity against Streptococcus pyogenes beta15. The class given is functional. The method, boiled down:
as §1

Test [4] concerns the target T1, DNA gyrase (Escherichia coli) (UniProt P0AES6+P0AES4).
In test [5] the test system is Staphylococcus aureus. Kind of test: Compound was tested in vitro for antibacterial activity against Staphylococcus aureus NovoR. The test is classed as functional. Summed up: as §1
Test [6] has as its system Staphylococcus epidermidis. The experiment in a line: Compound was tested in vitro for antibacterial activity against Staphylococcus epidermidis ATCC 14990. The test is classed as functional. Summed up: as §1
The subject of test [7] is Staphylococcus aureus. Kind of test: Compound was tested in vitro for antibacterial activity against Staphylococcus aureus Smith QR-54. The test is classed as functional. The method, boiled down: as §1
Test [8] deals with Staphylococcus aureus. The experiment in a line: Compound was tested in vitro for antibacterial activity against Staphylococcus aureus ATCC 25923. The class given is functional. Summed up: as §1
For test [9], the target named is T1, DNA gyrase (Escherichia coli). Kind of test: Maximum non-effective concentration against in vitro Escherichia coli DNA gyrase supercoiling activity was determined by coupled spectrophotometric ATPase assay. The test is classed as protein-complex assay. The method, boiled down:
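E. coli DNA gyrase ATPase activity measured in a coupled spectrophotometric system with pyruvate kinase and lactate dehydrogenase, following NADH disappearance as ATP is consumed; supercoiling assay used for validation. Value reported as maximum non-effective concentration (MNEC), the highest inhibitor concentration showing no gyrase inhibition.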

For orientation: MIC means the least concentration at which growth counts as inhibited. Higher therefore signals a less susceptible organism. With `CCc1nn(-c2cc(Cl)cc(Cl)c2)c2nc(Oc3ccc4c(O)c(NC(C)=O)c(=O)oc4c3)nc(N)c12`, the minimal inhibitory concentration (MIC) in the test with Staphylococcus aureus [1] was 16 µg/mL (≈ 29.6 µM); against Staphylococcus aureus [2] it was 4 µg/mL (≈ 7.39 µM); against Staphylococcus aureus [3], 8 µg/mL (≈ 14.8 µM); against Enterococcus faecium it was greater than 32 µg/mL; against Streptococcus pyogenes, 1 µg/mL (≈ 1.85 µM); against Staphylococcus aureus [5] it was 16 µg/mL (≈ 29.6 µM). Further, the values for the MIC (in [6]; against Staphylococcus aureus [7]; against Staphylococcus aureus [8]) were 4 µg/mL (≈ 7.39 µM), 8 µg/mL (≈ 14.8 µM) and 16 µg/mL (≈ 29.6 µM), respectively. In [4], this compound displayed an MNEC of 0.5 µg/mL.

As to `Nc1nc(Sc2cccc(C(=O)O)c2)nc2c(-c3ccc(Cl)c(Cl)c3)cnn12`, the minimum inhibitory concentration (MIC) was greater than 32 µg/mL in the test with Staphylococcus aureus [1]; greater than 32 µg/mL against Staphylococcus aureus [2]; greater than 32 µg/mL with Staphylococcus aureus [3]; 32 µg/mL (≈ 74 µM) against Enterococcus faecium; 0.5 µg/mL (≈ 1.16 µM) in the test on Streptococcus pyogenes; greater than 32 µg/mL in the test with Staphylococcus aureus [5]. The MIC was 4 µg/mL (≈ 9.25 µM) in test [6], greater than 32 µg/mL with Staphylococcus aureus [7] and greater than 32 µg/mL with Staphylococcus aureus [8]. In test [4], the MNEC is 1 µg/mL.

`Cc1nn(-c2cc(Cl)cc(Cl)c2)c2nc(Oc3ccc4c(O)cc(=O)oc4c3)nc(N)c12` showed an MNEC in test [4] of 0.25 µg/mL.

`CCc1nn(-c2cc(Cl)cc(Cl)c2)c2nc(Oc3ccc4c(O)cc(=O)oc4c3)nc(NC3CC3)c12` returned an MNEC in test [4] of 4 µg/mL.

As for `Cc1ccc(Oc2nc(N)c3c(C)nn(-c4cc(Cl)cc(Cl)c4)c3n2)cn1`, in test [9], the MNEC stood at 125 µg/mL.

On to `CCCCNC(=O)Nc1c(O)oc2cc(Oc3nc(N)c4c(CC)nn(-c5cc(Cl)cc(Cl)c5)c4n3)ccc2c1=O`, for which the MIC in the test on Staphylococcus aureus [1] is 8 µg/mL (≈ 13.4 µM); in the test on Staphylococcus aureus [2], 4 µg/mL (≈ 6.68 µM); in the test with Staphylococcus aureus [3], 8 µg/mL (≈ 13.4 µM); against Enterococcus faecium it was 16 µg/mL (≈ 26.7 µM); with Streptococcus pyogenes, 2 µg/mL (≈ 3.34 µM); in the test with Staphylococcus aureus [5], 8 µg/mL (≈ 13.4 µM). For the same compound, the results for the minimal inhibitory concentration (MIC) (in test [6]; with Staphylococcus aureus [7]; with Staphylococcus aureus [8]) were 4 µg/mL (≈ 6.68 µM), 2 µg/mL (≈ 3.34 µM) and 4 µg/mL (≈ 6.68 µM), respectively. The compound also registered an MNEC in test [4] of 0.5 µg/mL.

Turning to `CCc1nn(-c2cc(Cl)cc(Cl)c2)c2nc(Oc3ccc4c(O)c(C(C)=O)c(=O)oc4c3)nc(N)c12`, the MNEC in [4] was found to be 2 µg/mL.

For the compound `CCc1nn(-c2cc(Cl)cc(Cl)c2)c2nc(Oc3ccc4c(O)cc(=O)oc4c3)nc(N)c12`, the MNEC in [4] was 0.06 µg/mL.

Compound `CCc1nn(-c2cccc(F)c2)c2nc(Oc3ccc4c(O)cc(=O)oc4c3)nc(N)c12` had an MNEC in test [4] of 1 µg/mL.

On to `Cc1nn(-c2cc(Cl)cc(Cl)c2)c2nc(Sc3cccc(C(=O)O)c3)nc(N)c12`, for which the MNEC in test [4] was 1 µg/mL.

The compound `CCc1nn(-c2cccc(F)c2)c2nc(Sc3cccc(C(=O)O)c3)nc(N)c12` had an MNEC in [4] of 8 µg/mL.

With `CO[C@@H]1[C@@H](OC(N)=O)[C@@H](O)[C@H](Oc2ccc3c(O)c(NC(=O)c4ccc(O)c(CC=C(C)C)c4)c(=O)oc3c2C)OC1(C)C` [NOVOBIOCIN], the minimal inhibitory concentration (MIC) against Staphylococcus aureus [1] turned out to be 16 µg/mL (≈ 26.1 µM); against Staphylococcus aureus [2], 0.25 µg/mL (≈ 0.408 µM); against Staphylococcus aureus [3], 0.25 µg/mL (≈ 0.408 µM); in the test with Enterococcus faecium, 8 µg/mL (≈ 13.1 µM); in the test with Streptococcus pyogenes it was 2 µg/mL (≈ 3.26 µM); against Staphylococcus aureus [5] it was 8 µg/mL (≈ 13.1 µM). Besides, the MIC came out at 0.12 µg/mL (≈ 0.196 µM) in test [6], 8 µg/mL (≈ 13.1 µM) against Staphylococcus aureus [7] and 0.25 µg/mL (≈ 0.408 µM) in the test with Staphylococcus aureus [8].

For the compound `Cc1ccc(Oc2nc(N)n3ncc(-c4ccc(Cl)c(Cl)c4)c3n2)cn1`, the MNEC was greater than 63 µg/mL in [4] and less than 16 µg/mL in [9].

`Cc1nn2c(N)nc(Oc3ccc4c(O)cc(=O)oc4c3)nc2c1C#N` returned an MNEC in test [4] of 8 µg/mL.

`CCNc1nc(Sc2cccc(C(=O)O)c2)nc2c1c(CC)nn2-c1cc(Cl)cc(Cl)c1`: the MNEC in test [4] was determined as 8 µg/mL.

`Nc1nc(Sc2cccc(C(=O)O)c2)nc2c1cnn2-c1cc(Cl)cc(Cl)c1` yielded an MNEC in test [4] of 1 µg/mL.

For the compound `CCc1nn(-c2cc(Cl)cc(Cl)c2)c2nc(Sc3cccc(C(=O)O)c3)nc(N)c12`, the minimal inhibitory concentration (MIC) against Staphylococcus aureus [1] is 32 µg/mL (≈ 69.5 µM); in the test with Staphylococcus aureus [2], 4 µg/mL (≈ 8.69 µM); with Staphylococcus aureus [3], 16 µg/mL (≈ 34.8 µM); against Enterococcus faecium it was greater than 32 µg/mL; against Staphylococcus aureus [5], 32 µg/mL (≈ 69.5 µM); in test [6] it was 0.5 µg/mL (≈ 1.09 µM). The MIC in the test with Staphylococcus aureus [7] was 2 µg/mL (≈ 4.34 µM); against Staphylococcus aureus [8], 16 µg/mL (≈ 34.8 µM). In test [4], the MNEC was found to be 0.25 µg/mL.

With `CCc1nn(-c2cc(Cl)cc(Cl)c2)c2nc(Oc3ccc(C)nc3)nc(N)c12`, the figures for the MNEC in [4] and in test [9] were greater than 16 µg/mL and less than 16 µg/mL, respectively.

As for `CCc1nn(-c2cc(Cl)cc(Cl)c2)c2nc(Oc3ccc4c(N(C)C)cc(=O)oc4c3)nc(N)c12`, the MNEC in test [9] is 125 µg/mL.

In the case of `Nc1nc(Oc2ccc3c(O)cc(=O)oc3c2)nc2c1cnn2-c1cc(Cl)cc(Cl)c1`, the MNEC in test [4] worked out at 0.5 µg/mL.

On to `CCc1nn(-c2cc(Cl)cc(Cl)c2)c2nc(Sc3cccc(C(=O)O)c3)nc(NC3CC3)c12`, for which, in test [4], the MNEC amounted to 8 µg/mL.

`COc1ccc(-c2cnn3c(N)nc(Oc4ccc5c(O)cc(=O)oc5c4)nc23)cc1OC` registered an MNEC in test [4] of 0.1 µg/mL.

For the compound `Cc1nn2c(N)nc(Sc3cccc(C(=O)O)c3)nc2c1C#N`, the MNEC in test [4] was determined as 0.5 µg/mL.

For `CCOC(=O)c1cccc(Oc2nc(N)c3c(C)nn(-c4cc(Cl)cc(Cl)c4)c3n2)c1`, the MNEC in test [9] amounted to 63 µg/mL.

The compound `CCOC(=O)c1cccc(Oc2nc(N)c3cnn(-c4cc(Cl)cc(Cl)c4)c3n2)c1` displayed an MNEC in [9] of 125 µg/mL.

Take `CCOC(=O)c1cccc(Oc2nc(N)c3c(CC)nn(-c4cc(Cl)cc(Cl)c4)c3n2)c1`: the MNEC in [9] is 125 µg/mL.

Turning to `CCOC(=O)c1c(O)oc2cc(Oc3nc(N)c4c(CC)nn(-c5cc(Cl)cc(Cl)c5)c4n3)ccc2c1=O`, the MNEC in test [4] turned out to be 2 µg/mL.

For `Cc1ccc(Oc2nc(N)c3cnn(-c4cc(Cl)cc(Cl)c4)c3n2)cn1`, in test [4], the MNEC is greater than 125 µg/mL.

In the case of `CCc1nn(-c2cc(Cl)cc(Cl)c2)c2nc(Oc3ccc4c(C)cc(=O)oc4c3)nc(N)c12`, in test [9], the MNEC is greater than 125 µg/mL.
